We go through nine compounds from ChEMBL document CHEMBL1137290, “Design, synthesis, and biological evaluation of a new class of small molecule peptide mimetics targeting the melanocortin receptors” (Bioorg Med Chem Lett, 2006).

The target of assay [1] is T1, Melanocyte-stimulating hormone receptor (Homo sapiens, UniProt Q01726). Kind of assay: Displacement of [125I]NDP-alpha-MSH from human MC1R expressed in HEK293 cells. The assay is classed as cell-based. A general note: Loss of bound radioactivity is the signal in a displacement assay; it reports binding, not function.
Target sequence in this assay (Q01726 whole entry): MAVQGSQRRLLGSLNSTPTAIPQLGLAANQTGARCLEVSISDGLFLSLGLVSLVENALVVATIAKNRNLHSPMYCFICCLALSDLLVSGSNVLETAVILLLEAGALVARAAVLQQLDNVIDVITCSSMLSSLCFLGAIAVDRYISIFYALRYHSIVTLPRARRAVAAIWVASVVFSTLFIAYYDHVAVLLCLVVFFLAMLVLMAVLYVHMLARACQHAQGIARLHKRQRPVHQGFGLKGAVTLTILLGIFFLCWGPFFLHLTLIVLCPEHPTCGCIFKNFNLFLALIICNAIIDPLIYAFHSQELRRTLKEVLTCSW
In assay [2] the target is T2, Melanocortin receptor 3 (Homo sapiens, UniProt P41968). Kind of assay: Displacement of [125I]NDP-alpha-MSH from human MC3R expressed in HEK293 cells. The class given is cell-based.
T2 sequence (P41968 whole entry): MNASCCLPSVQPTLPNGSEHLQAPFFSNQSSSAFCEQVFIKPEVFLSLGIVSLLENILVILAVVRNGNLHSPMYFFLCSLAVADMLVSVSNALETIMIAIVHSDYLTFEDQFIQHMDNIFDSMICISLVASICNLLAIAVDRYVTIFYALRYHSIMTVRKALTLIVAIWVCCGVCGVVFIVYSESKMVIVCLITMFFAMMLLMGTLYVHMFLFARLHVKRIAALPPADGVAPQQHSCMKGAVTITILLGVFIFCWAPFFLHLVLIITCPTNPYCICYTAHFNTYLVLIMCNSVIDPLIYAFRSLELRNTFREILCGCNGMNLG
Assay [3] deals with T3, Melanocortin receptor 4 (Homo sapiens, UniProt P32245). Kind of assay: Displacement of [125I]NDP-alpha-MSH from human MC4R expressed in HEK293 cells. The class given is cell-based.
T3 sequence (P32245 whole entry): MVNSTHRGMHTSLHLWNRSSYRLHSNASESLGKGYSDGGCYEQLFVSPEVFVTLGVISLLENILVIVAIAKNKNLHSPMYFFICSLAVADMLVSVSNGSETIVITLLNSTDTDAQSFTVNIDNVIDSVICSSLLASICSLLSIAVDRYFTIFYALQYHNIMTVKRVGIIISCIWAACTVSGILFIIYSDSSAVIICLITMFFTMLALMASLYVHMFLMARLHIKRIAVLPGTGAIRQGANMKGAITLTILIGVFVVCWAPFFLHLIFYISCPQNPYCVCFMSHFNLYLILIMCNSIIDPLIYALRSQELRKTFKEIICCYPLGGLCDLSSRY
Assay [4] concerns the target T4, Melanocortin receptor 5 (Homo sapiens, UniProt P33032). Description: Displacement of [125I]NDP-alpha-MSH from human MC5R expressed in HEK293 cells. The class given is cell-based.
The target of assay [5] is T4, Melanocortin receptor 5. Description: Displacement of [125I]NDP-alpha-MSH from human MC5R expressed in HEK293 cells relative to MT-II. The class given is cell-based. The essentials:
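Binding efficiency was measured on whole HEK293 cells expressing hMC5R, by competition with 125I-NDP-α-MSH. It is the maximum radioligand displacement by the test compound divided by the maximum displacement caused by excess MT-II.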

Assay [6] deals with T1, Melanocyte-stimulating hormone receptor. Kind of assay: Activity at human MC1R expressed in HEK293 cells assessed by measuring intracellular cAMP accumulation. The assay is classed as functional, cell-based. The essentials:
(§1)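 Whole HEK293 cells expressing the human melanocortin receptor were incubated with ligand, and the cAMP they produced was measured as the read-out of adenylate cyclase activation.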
Target sequence in this assay (Q01726 whole entry): as the sequence (Q01726 whole entry) above

Assay [7] deals with T2, Melanocortin receptor 3. Description: Activity at human MC3R expressed in HEK293 cells assessed by measuring intracellular cAMP accumulation. The class given is functional, cell-based. The essentials:
as §1
For orientation: Cyclic AMP is a second messenger, typically raised through Gs and lowered through Gi signalling.

For assay [8], the target named is T4, Melanocortin receptor 5. Kind of assay: Activity at human MC5R expressed in HEK293 cells assessed by measuring intracellular cAMP accumulation. The class given is functional, cell-based. The essentials:
as §1

The target of assay [9] is T3, Melanocortin receptor 4. Kind of assay: Activity at human MC4R expressed in HEK293 cells assessed by measuring intracellular cAMP accumulation. The class given is functional, cell-based. A digest of the protocol: as §1
For assay [10], the target named is T1, Melanocyte-stimulating hormone receptor. Kind of assay: Activity at human MC1R expressed in HEK293 cells assessed as activation of adenylate cyclase. The class given is functional, cell-based. Also noted: concentration or dose not given beside the values. The essentials:
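Whole HEK293 cells expressing the human melanocortin receptor were incubated with ligand, and the cAMP they produced was measured as the read-out of adenylate cyclase activation. EC50 is the concentration giving 50% of maximal intracellular cAMP accumulation.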
Target sequence in this assay (Q01726 whole entry, looked up): as the sequence (Q01726 whole entry) above

The target of assay [11] is T2, Melanocortin receptor 3. Description: Activity at human MC3R expressed in HEK293 cells assessed as activation of adenylate cyclase. The class given is functional, cell-based. Also noted: concentration or dose not given beside the values. The essentials: as §1
Assay [12] deals with T4, Melanocortin receptor 5. Kind of assay: Activity at human MC5R expressed in HEK293 cells assessed as activation of adenylate cyclase. The class given is functional, cell-based. Also on record: concentration or dose not given beside the values. The essentials: as §1
The target of assay [13] is T3, Melanocortin receptor 4. Description: Activity at human MC4R expressed in HEK293 cells assessed as activation of adenylate cyclase. The class given is functional, cell-based. Also noted: concentration or dose not given beside the values. A digest of the protocol: as §1
The target in assay [14] is T1, Melanocyte-stimulating hormone receptor. Kind of assay: Displacement of [125I]NDP-alpha-MSH from human MC1R expressed in HEK293 cells relative to MT-II. The class given is cell-based.
Target sequence in this assay (Q01726 whole entry, looked up): as the sequence (Q01726 whole entry) above

T4 sequence (P33032 whole entry): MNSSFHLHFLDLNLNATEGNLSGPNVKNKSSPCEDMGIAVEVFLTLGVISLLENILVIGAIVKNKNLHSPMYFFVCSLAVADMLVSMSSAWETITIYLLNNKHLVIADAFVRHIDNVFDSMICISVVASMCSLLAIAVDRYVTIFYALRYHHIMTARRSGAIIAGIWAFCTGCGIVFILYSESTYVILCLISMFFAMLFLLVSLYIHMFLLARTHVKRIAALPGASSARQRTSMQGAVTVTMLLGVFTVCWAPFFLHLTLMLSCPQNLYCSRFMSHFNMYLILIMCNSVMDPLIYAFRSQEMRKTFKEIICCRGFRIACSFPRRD

Broadly, the IC50 is the point on the concentration scale where inhibition reaches its midpoint. The term EC50 denotes the concentration at which the effect is half-maximal. In the case of `O=C(CCC(=O)N1C[C@@H]2CCCN2C[C@H]1Cc1ccccc1)NCCc1c[nH]c2ccccc12`, the IC50 in assay [1] was more than 10 µM; in assay [2] it was more than 10 µM; in assay [3], more than 10 µM; in [4], 0.0001 µM. Moreover, the Activity in assay [5] was found to be 60%; in [10], 0%; in assay [11] it was 0%; in assay [12], 0%; in [13] it was 0%. Besides, the EC50 in assay [6], in assay [7], in [8] and in assay [9] was more than 10 µM each time.

In the case of `O=C(CCC(=O)N1C[C@@H]2CCCN2C[C@@H]1Cc1ccccc1)NCCc1c[nH]c2ccccc12`, the IC50 in assay [1] was more than 10 µM; in assay [2] it was more than 10 µM; in assay [3] it was more than 10 µM; in assay [4], 0.0005 µM. For the same compound, the Activity in assay [5] was 50%; in [10], 0%; in assay [11] it was 0%; in [12], 0%; in [13] it was 0%. Moreover, the EC50 in assay [6], in [7], in assay [8] and in assay [9] was more than 10 µM in each case.

As to `O=C(CCc1c[nH]c2ccccc12)N1C[C@@H]2CCCN2C[C@@H]1Cc1ccccc1`, the IC50 is more than 10 µM in [1], more than 10 µM in assay [2], more than 10 µM in [3] and 0.0008 µM in assay [4]. For the same compound, the Activity turned out to be 50% in assay [5]; 0% in assay [10]; 0% in [11]; 0% in assay [12]; 0% in assay [13]. For the same compound, the EC50 in [6], in [7], in assay [8] and in assay [9] was more than 10 µM each time.

Turning to `O=C(Cc1ccccc1)N1C[C@@H]2CCCN2C[C@H]1Cc1ccccc1`, the IC50 in assay [1] was 0.0013 µM; in assay [2], 0.005 µM; in assay [3], 0.0012 µM; in assay [4] it was more than 10 µM. Besides, the Activity worked out at 90% in assay [14]; 0% in assay [10]; 0% in [11]; 0% in assay [12]; 0% in assay [13]. In addition, the EC50 in assay [6], in assay [7], in assay [8] and in [9] was more than 10 µM in each case.

Regarding `O=C(CCc1c[nH]c2ccccc12)NCCCCCC(=O)N1C[C@@H]2CCCN2C[C@@H]1Cc1ccccc1`, the IC50 is more than 10 µM in assay [1], more than 10 µM in assay [2], more than 10 µM in assay [3] and 0.0004 µM in [4]. In addition, the Activity amounted to 65% in assay [5]; 0% in assay [10]; 0% in assay [11]; 0% in [12]; 0% in [13]. The EC50 in [6], in [7], in assay [8] and in assay [9] was more than 10 µM each time.

With `O=C(CCc1c[nH]c2ccccc12)N1C[C@@H]2CCCN2C[C@H]1Cc1ccccc1`, the IC50 was 0.004 µM in assay [1], 0.0012 µM in assay [2], more than 10 µM in assay [3] and more than 10 µM in assay [4]. Also, the Activity in assay [14] was found to be 50%; in assay [10] it was 0%; in assay [11], 0%; in assay [12], 0%; in assay [13], 0%. Further, the EC50 in assay [6], in assay [7], in [8] and in [9] was more than 10 µM throughout.

On to `NC(N)=NCCC[C@H](NC(=O)CCc1c[nH]c2ccccc12)C(=O)N1C[C@@H]2CCCN2C[C@@H]1Cc1ccccc1`, for which the IC50 in assay [1] was more than 10 µM; in assay [2], more than 10 µM; in assay [3], more than 10 µM; in assay [4], 0.0001 µM. In addition, the EC50 in assay [6], in assay [7], in assay [8] and in assay [9] was more than 10 µM in each case.

Regarding `N=C(N)NCCC[C@H](NC(=O)CCc1c[nH]c2ccccc12)C(=O)N1C[C@@H]2CCCN2C[C@@H]1Cc1ccccc1`, the Activity in assay [5] turned out to be 60%; in assay [10] it was 20%; in assay [11], 0%; in [12], 0%; in assay [13] it was 0%.

Regarding `O=C(Cc1ccccc1)N1C[C@@H]2CCCN2C[C@@H]1Cc1ccccc1`, the IC50 is 0.0022 µM in assay [1], 0.35 µM in [2], more than 10 µM in assay [3] and more than 10 µM in assay [4]. In addition, the Activity in [14] was 80%; in assay [10], 0%; in assay [11] it was 0%; in assay [12], 0%; in [13], 30%. The EC50 in [6] is more than 10 µM; in assay [7] it was more than 10 µM; in assay [8], more than 10 µM; in assay [9], 0.0027 µM.
